Consider four substances from publication PMC2745912 (The Journal of neuroscience : the official journal of the …, 2009).

Data set [1] deals with ABCG2 expression in HBEC. The experiment in a line: ABCG2 expression in human brain endothelial cells. The note with it: 50 units of either cytokine; data not shown. It is filed as cell-based.
The target in data set [2] is T1, hABCG2 (Homo sapiens, UniProt Q9UNQ0).
T1 sequence (Q9UNQ0 1-655): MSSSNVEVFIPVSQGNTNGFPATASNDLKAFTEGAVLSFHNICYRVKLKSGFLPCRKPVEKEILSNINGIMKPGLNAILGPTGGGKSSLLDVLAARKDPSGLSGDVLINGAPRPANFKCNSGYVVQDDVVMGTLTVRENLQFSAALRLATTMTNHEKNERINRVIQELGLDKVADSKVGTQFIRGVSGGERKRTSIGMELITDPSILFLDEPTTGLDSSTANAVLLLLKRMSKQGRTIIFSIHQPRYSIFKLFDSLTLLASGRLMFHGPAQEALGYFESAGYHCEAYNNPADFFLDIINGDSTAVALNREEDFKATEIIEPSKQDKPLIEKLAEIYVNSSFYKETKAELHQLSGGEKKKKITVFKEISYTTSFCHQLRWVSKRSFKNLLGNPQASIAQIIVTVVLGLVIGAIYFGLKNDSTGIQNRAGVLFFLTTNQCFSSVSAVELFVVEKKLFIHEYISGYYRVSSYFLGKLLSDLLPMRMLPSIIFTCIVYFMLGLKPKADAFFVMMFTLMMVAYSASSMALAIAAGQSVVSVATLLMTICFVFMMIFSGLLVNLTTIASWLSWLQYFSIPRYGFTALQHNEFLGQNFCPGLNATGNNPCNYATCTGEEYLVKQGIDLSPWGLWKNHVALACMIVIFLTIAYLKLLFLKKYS
It counts as cell-based. The note with it: empty vector-transfected HEK293; 5 μM Aβ1-40; Hoechst 33342; data not shown.

For data set [3], the target named is T2, Abcg2 (Mus musculus, UniProt Q7TMS5).
T2 sequence (Q7TMS5 1-657): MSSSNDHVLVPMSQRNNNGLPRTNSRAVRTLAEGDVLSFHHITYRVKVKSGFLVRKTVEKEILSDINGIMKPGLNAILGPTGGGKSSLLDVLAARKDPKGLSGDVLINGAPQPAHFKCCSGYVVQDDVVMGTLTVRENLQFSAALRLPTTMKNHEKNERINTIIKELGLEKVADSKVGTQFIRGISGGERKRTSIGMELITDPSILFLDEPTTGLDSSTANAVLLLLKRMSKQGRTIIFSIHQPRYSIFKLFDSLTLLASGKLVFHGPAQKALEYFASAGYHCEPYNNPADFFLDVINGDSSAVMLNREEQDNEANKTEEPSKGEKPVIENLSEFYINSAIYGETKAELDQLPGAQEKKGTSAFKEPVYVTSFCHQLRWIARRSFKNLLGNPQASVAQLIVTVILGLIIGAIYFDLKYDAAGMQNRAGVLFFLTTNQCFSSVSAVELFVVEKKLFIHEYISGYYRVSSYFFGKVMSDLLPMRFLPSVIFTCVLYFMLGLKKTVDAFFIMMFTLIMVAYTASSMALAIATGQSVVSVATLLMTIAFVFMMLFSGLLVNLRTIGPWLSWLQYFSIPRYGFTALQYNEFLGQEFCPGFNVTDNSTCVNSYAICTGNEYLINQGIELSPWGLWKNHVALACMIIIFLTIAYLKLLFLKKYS
It counts as in vivo. In outline:
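Peptides were Cy5.5-labeled via NHS ester kit. Adult KO/wt pairs were matched for age, sex and weight and shaved under isoflurane. Pairs received equal labeled peptide (65 or 200 μg) by tail vein. Heads were imaged live (1.5 mm resolution) at 15 min and 2, 4, 6, 8 and/or 24 h. Brains were saline-perfused and scanned ex vivo (1 mm). Excitation: 670 nm pulsed laser diode, 80 MHz, 12 ps.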

Data set [4] deals with T2, Abcg2. It counts as in vivo. The note with it: after intravenous injection; brain sections stained with 6E10. The procedure, abridged:
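Mice received i.v. Cy5.5-labeled Aβ1–40 and underwent optical imaging, then saline perfusion. Brains were OCT-embedded and frozen-sectioned at 10 μm. Sections were immunostained with anti-Aβ 6E10 plus secondary antibody; control sections got secondary antibody only. Vessels were marked with fluorescein-labeled tomato lectin.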

For TNF-α, in data set [1], the “ABCG2 expression in HBEC after cytokine” value was “no changes in ABCG2 expression”.

For the substance “Aβ1-40: Synthetic Aβ1-40 peptide purchased from Biopeptides Co., Inc”, the “effect of Aβ1-40 peptides on drug uptake in empty vector-transfected cells” value in data set [2] is listed as “did not significantly affect”. Further, in data set [3] (Abcg2 KO vs wt mice, i.v. injection of Cy5.5-labeled peptide), the “more peptide transported into the brain in the absence of Abcg2” value is 20~37%.

On to “Cy5.5-labeled Aβ1-40: Synthetic Aβ1-40 labeled with fluorescent dye Cy5.5 using Cy5.5 Mono NHS ester kit”, for which the “brain fluorescence concentration, Abcg2 KO vs wt animals” value in data set [3] (65 μg/mouse i.v., two pairs of mice, data not shown) is reported as “comparatively higher”. The “Aβ immunofluorescence in brains of Abcg2 KO mice compared to wt mice” value in data set [4] was “strongly enhanced”.

As to IL-1β: pro-inflammatory cytokine, the “ABCG2 expression in HBEC after cytokine” value in data set [1] is listed as “no changes in ABCG2 expression”.
